In brackets after ≈: the same amount, converted by molar mass.
Assays:
Format in all cases: functional
[1] = test system: Clostridium perfringens; assay: Antimicrobial activity against Clostridium perfringens isolated from intra-abdominal infection and pelvic inflammatory disease patients after 48 hrs by time kill analysis
How it was run: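 Macrodilution in prereduced brucella broth with 5% laked horse blood cells, 5 μg/ml hemin and 1 μg/ml vitamin K1. Final inoculum 10^6 to 10^7 CFU/ml, prepared inside the anaerobe chamber. Vials incubated 48 h at 35°C in a shaking water bath. MIC read by inspecting the time-kill tubes, alongside an antibiotic-free growth control.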

[2] = test system: Fusobacterium necrophorum; assay: Antimicrobial activity against Fusobacterium necrophorum isolated from intra-abdominal infection and pelvic inflammatory disease patients after 48 hrs by agar dilution method
How it was run: (§1)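 CLSI agar dilution on brucella blood agar supplemented with laked sheep blood, hemin and vitamin K. Inocula of about 1 × 10^5 CFU/spot were applied by Steers replicator, and plates were incubated 48 h at 35°C in an anaerobic glove box. MIC was the concentration giving marked growth reduction versus the anaerobic control plate. QC strains were included each run, and β-lactamase was detected by Cefinase disk.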

[3] = test system: Paraclostridium bifermentans; assay: Antimicrobial activity against Clostridium bifermentans isolated from intra-abdominal infection and pelvic inflammatory disease patients after 48 hrs by agar dilution method; how it was run: as §1
[4] = test system: Finegoldia magna; assay: Antimicrobial activity against Finegoldia magna isolated from intra-abdominal infection and pelvic inflammatory disease patients after 48 hrs by agar dilution method; how it was run: as §1
[5] = test system: Porphyromonas gingivalis; assay: Antimicrobial activity against Porphyromonas gingivalis isolated from intra-abdominal infection and pelvic inflammatory disease patients after 48 hrs by agar dilution method; how it was run: as §1
[6] = test system: Fusobacterium mortiferum; assay: Antimicrobial activity against beta lactamase-positive Fusobacterium mortiferum isolated from intra-abdominal infection and pelvic inflammatory disease patients after 48 hrs by agar dilution method; how it was run: as §1
[7] = test system: Clostridium perfringens; assay: Antimicrobial activity against Clostridium perfringens isolated from intra-abdominal infection and pelvic inflammatory disease patients after 48 hrs by agar dilution method
How it was run: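 CLSI agar dilution on brucella blood agar supplemented with laked sheep blood, hemin and vitamin K. Inoculum about 1 × 10^5 CFU/spot, applied by Steers replicator. Plates incubated 48 h at 35°C in an anaerobic glove box. MIC is the concentration giving marked growth reduction versus the anaerobic control plate. Standard QC strains included in each run.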

[8] = test system: Clostridium cadaveris; assay: Antimicrobial activity against Clostridium cadaveris isolated from intra-abdominal infection and pelvic inflammatory disease patients after 48 hrs by agar dilution method; how it was run: as §1
[9] = test system: Fusobacterium varium; assay: Antimicrobial activity against Fusobacterium varium isolated from intra-abdominal infection and pelvic inflammatory disease patients after 48 hrs by agar dilution method; how it was run: as §1
[10] = test system: Fusobacterium nucleatum; assay: Antimicrobial activity against beta lactamase-positive Fusobacterium nucleatum isolated from intra-abdominal infection and pelvic inflammatory disease patients after 48 hrs by time kill analysis
How it was run: (§2)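 The MIC was read by inspecting macrodilution time-kill tubes. Vials held prereduced brucella broth with 5% laked horse blood cells, hemin 5 μg/ml and vitamin K1 1 μg/ml. Final inoculum was 10^6–10^7 CFU/ml, prepared inside the anaerobe chamber. Vials were incubated 48 h at 35°C in a shaking water bath.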

[11] = test system: Prevotella melaninogenica; assay: Antimicrobial activity against beta lactamase-positive Prevotella melaninogenica isolated from intra-abdominal infection and pelvic inflammatory disease patients after 48 hrs by agar dilution method; how it was run: as §1
[12] = test system: Prevotella corporis; assay: Antimicrobial activity against beta lactamase-positive Prevotella corporis isolated from intra-abdominal infection and pelvic inflammatory disease patients after 48 hrs by agar dilution method; how it was run: as §1
[13] = test system: Bacteroides fragilis; assay: Antimicrobial activity against beta lactamase-positive Bacteroides fragilis isolated from intra-abdominal infection and pelvic inflammatory disease patients after 48 hrs by time kill analysis; how it was run: as §2
[14] = test system: Prevotella disiens; assay: Antimicrobial activity against beta lactamase-positive Prevotella disiens isolated from intra-abdominal infection and pelvic inflammatory disease patients after 48 hrs by agar dilution method; how it was run: as §1
[15] = test system: Enterocloster clostridioformis; assay: Antimicrobial activity against Clostridium clostridioforme isolated from intra-abdominal infection and pelvic inflammatory disease patients after 48 hrs by agar dilution method; how it was run: as §1
[16] = test system: Anaerococcus tetradius; assay: Antimicrobial activity against Anaerococcus tetradius isolated from intra-abdominal infection and pelvic inflammatory disease patients after 48 hrs by agar dilution method; how it was run: as §1
[17] = test system: Bacteroides ovatus; assay: Antimicrobial activity against beta lactamase-positive Bacteroides ovatus isolated from intra-abdominal infection and pelvic inflammatory disease patients after 48 hrs by agar dilution method; how it was run: as §1
[18] = test system: Bacteroides thetaiotaomicron; assay: Antimicrobial activity against beta lactamase-positive Bacteroides thetaiotaomicron isolated from intra-abdominal infection and pelvic inflammatory disease patients after 48 hrs by agar dilution method; how it was run: as §1
[19] = test system: Prevotella buccae; assay: Antimicrobial activity against beta lactamase-positive Prevotella buccae isolated from intra-abdominal infection and pelvic inflammatory disease patients after 48 hrs by agar dilution method; details: Segatella buccae; how it was run: as §1
[20] = test system: Prevotella denticola; assay: Antimicrobial activity against beta lactamase-positive Prevotella denticola isolated from intra-abdominal infection and pelvic inflammatory disease patients after 48 hrs by agar dilution method; how it was run: as §1
[21] = test system: Peptostreptococcus anaerobius; assay: Antimicrobial activity against Peptostreptococcus anaerobius isolated from intra-abdominal infection and pelvic inflammatory disease patients after 48 hrs by agar dilution method; how it was run: as §1
[22] = test system: Finegoldia magna; assay: Antimicrobial activity against beta lactamase-positive Finegoldia magna isolated from intra-abdominal infection and pelvic inflammatory disease patients after 48 hrs by time kill analysis; how it was run: as §2
[23] = test system: [Clostridium] innocuum; assay: Antimicrobial activity against Clostridium innocuum isolated from intra-abdominal infection and pelvic inflammatory disease patients after 48 hrs by agar dilution method; how it was run: as §1
[24] = test system: Thomasclavelia ramosa; assay: Antimicrobial activity against Clostridium ramosum isolated from intra-abdominal infection and pelvic inflammatory disease patients after 48 hrs by agar dilution method; how it was run: as §1
[25] = test system: Parvimonas micra; assay: Antimicrobial activity against Micromonas micros isolated from intra-abdominal infection and pelvic inflammatory disease patients after 48 hrs by agar dilution method; how it was run: as §1
[26] = test system: Bacteroides fragilis; assay: Antimicrobial activity against beta lactamase-positive Bacteroides fragilis isolated from intra-abdominal infection and pelvic inflammatory disease patients after 48 hrs by agar dilution method; how it was run: as §1
[27] = test system: Anaerococcus prevotii; assay: Antimicrobial activity against Anaerococcus prevotii isolated from intra-abdominal infection and pelvic inflammatory disease patients after 48 hrs by agar dilution method; how it was run: as §1
[28] = test system: Phocaeicola vulgatus; assay: Antimicrobial activity against beta lactamase-positive Bacteroides vulgatus isolated from intra-abdominal infection and pelvic inflammatory disease patients after 48 hrs by agar dilution method; how it was run: as §1
[29] = test system: Porphyromonas asaccharolytica; assay: Antimicrobial activity against Porphyromonas asaccharolyticus isolated from intra-abdominal infection and pelvic inflammatory disease patients after 48 hrs by agar dilution method; how it was run: as §1
[30] = test system: Clostridioides difficile; assay: Antimicrobial activity against Clostridium difficile isolated from intra-abdominal infection and pelvic inflammatory disease patients after 48 hrs by agar dilution method; how it was run: as §1
[31] = test system: Porphyromonas levii; assay: Antimicrobial activity against Porphyromonas levii isolated from intra-abdominal infection and pelvic inflammatory disease patients after 48 hrs by agar dilution method; how it was run: as §1
[32] = test system: Peptoniphilus asaccharolyticus; assay: Antimicrobial activity against Peptoniphilus asaccharolyticus isolated from intra-abdominal infection and pelvic inflammatory disease patients after 48 hrs by agar dilution method; how it was run: as §1
[33] = test system: Prevotella bivia; assay: Antimicrobial activity against beta lactamase-positive Prevotella bivia isolated from intra-abdominal infection and pelvic inflammatory disease patients after 48 hrs by agar dilution method; how it was run: as §1
[34] = test system: Prevotella intermedia; assay: Antimicrobial activity against beta lactamase-positive Prevotella intermedia isolated from intra-abdominal infection and pelvic inflammatory disease patients after 48 hrs by time kill analysis; how it was run: as §2
[35] = test system: Prevotella intermedia; assay: Antimicrobial activity against beta lactamase-positive Prevotella intermedia isolated from intra-abdominal infection and pelvic inflammatory disease patients after 48 hrs by agar dilution method; how it was run: as §1
[36] = test system: Clostridium paraputrificum; assay: Antimicrobial activity against Clostridium paraputrificum isolated from intra-abdominal infection and pelvic inflammatory disease patients after 48 hrs by agar dilution method; how it was run: as §1
[37] = test system: Fusobacterium nucleatum; assay: Antimicrobial activity against beta lactamase-positive Fusobacterium nucleatum isolated from intra-abdominal infection and pelvic inflammatory disease patients after 48 hrs by agar dilution method; how it was run: as §1
[38] = test system: Prevotella nigrescens; assay: Antimicrobial activity against beta lactamase-positive Prevotella nigrescens isolated from intra-abdominal infection and pelvic inflammatory disease patients after 48 hrs by agar dilution method; how it was run: as §1
[39] = test system: Parabacteroides distasonis; assay: Antimicrobial activity against beta lactamase-positive Bacteroides distasonis isolated from intra-abdominal infection and pelvic inflammatory disease patients after 48 hrs by agar dilution method; how it was run: as §1
[40] = test system: Paeniclostridium sordellii; assay: Antimicrobial activity against Clostridium sordellii isolated from intra-abdominal infection and pelvic inflammatory disease patients after 48 hrs by agar dilution method; details: Paraclostridium sordellii; how it was run: as §1

Compound: CO/N=C(\C(=O)N[C@@H]1C(=O)N2C(C(=O)O)=C(CSc3nc(=O)c(O)nn3C)CS[C@H]12)c1csc(N)n1 [CEFTRIAXONE]
- MIC [1]: 2 mg/L (≈ 3.61 µM)
- MIC50 [2]: ≤ 0.125 mg/L
- MIC90 [2]: 0.5 mg/L (≈ 0.902 µM)
- MIC [3]: 0.25 mg/L (≈ 0.451 µM)
- MIC50 [4]: 8 mg/L (≈ 14.4 µM)
- MIC90 [4]: 8 mg/L (≈ 14.4 µM)
- MIC [5]: ≤ 0.125 mg/L
- MIC50 [6]: 0.25 mg/L (≈ 0.451 µM)
- MIC90 [6]: ≥ 128 mg/L
- MIC50 [7]: 2 mg/L (≈ 3.61 µM)
- MIC90 [7]: 4 mg/L (≈ 7.21 µM)
- MIC [8]: 4 mg/L (≈ 7.21 µM)
- MIC50 [9]: 4 mg/L (≈ 7.21 µM)
- MIC90 [9]: 8 mg/L (≈ 14.4 µM)
- MIC [10]: 0.125 mg/L (≈ 0.225 µM)
- MIC50 [11]: 4 mg/L (≈ 7.21 µM)
- MIC90 [11]: 16 mg/L (≈ 28.9 µM)
- MIC50 [12]: 4 mg/L (≈ 7.21 µM)
- MIC90 [12]: 32 mg/L (≈ 57.7 µM)
- MIC [13]: 0.25 mg/L (≈ 0.451 µM)
- MIC50 [14]: 2 mg/L (≈ 3.61 µM)
- MIC90 [14]: 64 mg/L (≈ 115 µM)
- MIC [15]: 64 mg/L (≈ 115 µM)
- MIC [16]: 0.25 mg/L (≈ 0.451 µM)
- MIC50 [16]: 0.25 mg/L (≈ 0.451 µM)
- MIC50 [17]: 64 mg/L (≈ 115 µM)
- MIC90 [17]: > 128 mg/L
- MIC50 [18]: > 128 mg/L
- MIC90 [18]: > 128 mg/L
- MIC50 [19]: 0.25 mg/L (≈ 0.451 µM)
- MIC90 [19]: 4 mg/L (≈ 7.21 µM)
- MIC50 [20]: 4 mg/L (≈ 7.21 µM)
- MIC90 [20]: 64 mg/L (≈ 115 µM)
- MIC [21]: 0.5 mg/L (≈ 0.902 µM)
- MIC50 [21]: 0.5 mg/L (≈ 0.902 µM)
- MIC90 [21]: 16 mg/L (≈ 28.9 µM)
- MIC [22]: 8 mg/L (≈ 14.4 µM)
- MIC50 [23]: 16 mg/L (≈ 28.9 µM)
- MIC50 [24]: 0.5 mg/L (≈ 0.902 µM)
- MIC [25]: ≤ 0.125 mg/L
- MIC50 [25]: ≤ 0.125 mg/L
- MIC90 [25]: 1 mg/L (≈ 1.8 µM)
- MIC50 [26]: 64 mg/L (≈ 115 µM)
- MIC90 [26]: > 128 mg/L
- MIC [27]: ≤ 0.125 mg/L
- MIC50 [28]: 16 mg/L (≈ 28.9 µM)
- MIC90 [28]: > 128 mg/L
- MIC [29]: ≤ 0.125 mg/L
- MIC50 [30]: 64 mg/L (≈ 115 µM)
- MIC90 [30]: 64 mg/L (≈ 115 µM)
- MIC [31]: ≤ 0.125 mg/L
- MIC [32]: ≤ 0.125 mg/L
- MIC50 [32]: ≤ 0.125 mg/L
- MIC90 [32]: 1 mg/L (≈ 1.8 µM)
- MIC50 [33]: 8 mg/L (≈ 14.4 µM)
- MIC90 [33]: 64 mg/L (≈ 115 µM)
- MIC [34]: 0.125 mg/L (≈ 0.225 µM)
- MIC50 [35]: 4 mg/L (≈ 7.21 µM)
- MIC90 [35]: 64 mg/L (≈ 115 µM)
- MIC [36]: 4 mg/L (≈ 7.21 µM)
- MIC50 [37]: 0.25 mg/L (≈ 0.451 µM)
- MIC90 [37]: 0.5 mg/L (≈ 0.902 µM)
- MIC50 [38]: 4 mg/L (≈ 7.21 µM)
- MIC90 [38]: 16 mg/L (≈ 28.9 µM)
- MIC50 [39]: 8 mg/L (≈ 14.4 µM)
- MIC90 [39]: > 128 mg/L
- MIC [40]: 0.25 mg/L (≈ 0.451 µM)
